According to ChEMBL document CHEMBL1121603, “Structure-activity relationships of antibacterial 6,7- and 7,8-disubstituted 1-alkyl-1,4-dihydro-4-oxoquinoline-3-carboxylic acids” (1980):
In brackets after ≈: the same amount, converted by molar mass.

Legend:
Format in all cases: functional
Escherichia coli = test: In vitro for antibacterial activity against Gram-negative Escherichia coli […] JC-2.
Procedure, shortened: (§1)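 MIC in µg/mL, determined by a standard twofold serial dilution method on agar media.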

Pseudomonas aeruginosa = test: In vitro antibacterial activity against Gram-negative Pseudomonas aeruginosa V-1.; procedure, shortened: as §1
Staphylococcus aureus = test: In vitro antibacterial activity against Gram-positive, Staphylococcus aureus 209 P; procedure, shortened: as §1

| Compound | MIC (Escherichia coli) | MIC (Pseudomonas aeruginosa) | MIC (Staphylococcus aureus) |
| --- | --- | --- | --- |
| CCn1cc(C(=O)O)c(=O)c2cc(F)c(N3CCC(O)CC3)cc21 | 0.2 µg/mL (≈ 0.598 µM) | 12.5 µg/mL (≈ 37.4 µM) | 0.39 µg/mL (≈ 1.17 µM) |
| CCOC(=O)c1cn(CC)c2cc(N3CCNCC3)c(F)cc2c1=O | 12.5 µg/mL (≈ 36 µM) | 50 µg/mL (≈ 144 µM) | 50 µg/mL (≈ 144 µM) |
| C=Cn1cc(C(=O)O)c(=O)c2cc(F)c(N3CCN(C)CC3)cc21 | 0.1 µg/mL (≈ 0.302 µM) | 3.13 µg/mL (≈ 9.45 µM) | 1.56 µg/mL (≈ 4.71 µM) |
| CCn1ccc(=O)c2cc(F)c(N3CCNCC3)cc21 | > 100 µg/mL | > 100 µg/mL | > 100 µg/mL |
| CCn1cc(C(=O)O)c(=O)c2cc(C(C)=O)c(N3CCNCC3)cc21 | 100 µg/mL (≈ 291 µM) | > 100 µg/mL | 100 µg/mL (≈ 291 µM) |
| CCn1cc(C(=O)O)c(=O)c2cc(F)c(N3CCN(Cc4ccccc4)CC3)cc21 | 0.78 µg/mL (≈ 1.9 µM) | 50 µg/mL (≈ 122 µM) | 0.39 µg/mL (≈ 0.952 µM) |
| CCn1cc(C(=O)O)c(=O)c2cc(F)c(N3CCNC(=O)C3)cc21 [3-OXO-1-PIPERAZINYL-NORFLOXACIN] | 0.39 µg/mL (≈ 1.17 µM) | 12.5 µg/mL (≈ 37.5 µM) | 3.13 µg/mL (≈ 9.39 µM) |
| CCn1cc(C(=O)O)c(=O)c2cc([N+](=O)[O-])c(N3CCNCC3)cc21 | 0.78 µg/mL (≈ 2.25 µM) | 12.5 µg/mL (≈ 36.1 µM) | 25 µg/mL (≈ 72.2 µM) |
| CCn1cc(C(=O)O)c(=O)c2cc(F)c(N3CCN(Cc4ccc([N+](=O)[O-])cc4)CC3)cc21 | 6.25 µg/mL (≈ 13.8 µM) | > 100 µg/mL | 1.56 µg/mL (≈ 3.43 µM) |
| CN1CCN(c2cc3c(cc2F)c(=O)c(C(=O)O)cn3CCF)CC1 | 0.1 µg/mL (≈ 0.285 µM) | 3.13 µg/mL (≈ 8.91 µM) | 0.39 µg/mL (≈ 1.11 µM) |
| O=C(O)c1cn(Cc2ccccc2)c2cc(N3CCNCC3)c(F)cc2c1=O | 0.78 µg/mL (≈ 2.05 µM) | 1.56 µg/mL (≈ 4.09 µM) | 1.56 µg/mL (≈ 4.09 µM) |
| CCn1cc(C(=O)O)c(=O)c2cc(F)c(N3CCNCC3)cc21 [NORFLOXACIN] | 0.05 µg/mL (≈ 0.157 µM) | 0.39 µg/mL (≈ 1.22 µM) | 0.39 µg/mL (≈ 1.22 µM) |
| CCn1cc(C(=O)O)c(=O)c2cc(F)c(C)cc21 [NALDIXIC ACID] | 0.39 µg/mL (≈ 1.56 µM) | 50 µg/mL (≈ 201 µM) | 6.25 µg/mL (≈ 25.1 µM) |
| CCn1cc(C(=O)O)c(=O)c2cc(F)c(N3CCOCC3)cc21 | 0.2 µg/mL (≈ 0.624 µM) | 12.5 µg/mL (≈ 39 µM) | 0.78 µg/mL (≈ 2.44 µM) |
| CCn1cc(C(=O)O)c(=O)c2cc3c(cc21)OCO3 [OXOLINIC ACID] | 0.1 µg/mL (≈ 0.383 µM) | 25 µg/mL (≈ 95.7 µM) | 3.13 µg/mL (≈ 12 µM) |
| CCn1cc(C(=O)O)c(=O)c2ccc(N3CCNCC3)c(F)c21.Cl | 0.78 µg/mL | 1.56 µg/mL | 12.5 µg/mL |
| CCn1cc(C(=O)O)c(=O)c2cc(F)c(N3CCN(C=O)CC3)cc21 [4-N-FORMYL-1-PIPERAZINYL-NORFLOXACIN] | 0.39 µg/mL (≈ 1.12 µM) | 6.25 µg/mL (≈ 18 µM) | 1.56 µg/mL (≈ 4.49 µM) |
| CCn1cc(C(=O)O)c(=O)c2cc(F)c(N3CCC(N(C)C)CC3)cc21 | 0.1 µg/mL (≈ 0.277 µM) | 3.13 µg/mL (≈ 8.66 µM) | 0.39 µg/mL (≈ 1.08 µM) |
| CCn1cc(C(=O)O)c(=O)c2ccc(C)nc21 [NALIDIXIC ACID] | 3.13 µg/mL (≈ 13.5 µM) | 100 µg/mL (≈ 431 µM) | > 100 µg/mL |
| Cl.Cn1cc(C(=O)O)c(=O)c2cc(F)c(N3CCNCC3)cc21 | 0.39 µg/mL | 1.56 µg/mL | 6.25 µg/mL |
| Cl.O=C(O)c1cn(CCO)c2cc(N3CCNCC3)c(F)cc2c1=O | 0.39 µg/mL | 3.13 µg/mL | 1.56 µg/mL |
| CCn1cc(C(=O)O)c(=O)c2cc(Cl)c(N3CCN(C)CC3)cc21 | 0.78 µg/mL (≈ 2.23 µM) | 25 µg/mL (≈ 71.5 µM) | 1.56 µg/mL (≈ 4.46 µM) |
| CCn1cc(C(=O)O)c(=O)c2cc(F)c(Cl)cc21 | 1.56 µg/mL (≈ 5.79 µM) | 100 µg/mL (≈ 371 µM) | 12.5 µg/mL (≈ 46.4 µM) |
| CCn1cc(C(=O)O)c(=O)c2ccc(N3CCNCC3)cc21 | 0.78 µg/mL (≈ 2.59 µM) | 3.13 µg/mL (≈ 10.4 µM) | 12.5 µg/mL (≈ 41.5 µM) |
| C=CCN1CCN(c2cc3c(cc2F)c(=O)c(C(=O)O)cn3CC)CC1 | 0.39 µg/mL (≈ 1.09 µM) | 6.25 µg/mL (≈ 17.4 µM) | 0.39 µg/mL (≈ 1.09 µM) |
| CCn1cc(C(=O)O)c(=O)c2cc(F)c(N3CCCC3)cc21 | 0.39 µg/mL (≈ 1.28 µM) | 12.5 µg/mL (≈ 41.1 µM) | 0.2 µg/mL (≈ 0.657 µM) |

| Compound | MIC (Escherichia coli) | MIC (Pseudomonas aeruginosa) | MIC (Staphylococcus aureus) |
| --- | --- | --- | --- |
| CCn1cc(C(=O)O)c(=O)c2cc(F)c(N(C)C)cc21 | 0.39 µg/mL (≈ 1.4 µM) | 50 µg/mL (≈ 180 µM) | 0.78 µg/mL (≈ 2.8 µM) |
| CCn1cc(C(=O)O)c(=O)c2ccc(N3CCNCC3)c(Cl)c21.Cl | 0.39 µg/mL | 6.25 µg/mL | 3.13 µg/mL |
| CCn1cc(C(=O)O)c(=O)c2cc(F)c(N3CCN(CCO)CC3)cc21 | 0.1 µg/mL (≈ 0.275 µM) | 6.25 µg/mL (≈ 17.2 µM) | 0.78 µg/mL (≈ 2.15 µM) |
| CCN1CCN(c2cc3c(cc2F)c(=O)c(C(=O)O)cn3CC)CC1 | 0.1 µg/mL (≈ 0.288 µM) | 3.13 µg/mL (≈ 9.01 µM) | – |
| CCn1cc(C(=O)OC)c(=O)c2cc(F)c(N3CCNCC3)cc21 | 12.5 µg/mL (≈ 37.5 µM) | 50 µg/mL (≈ 150 µM) | 100 µg/mL (≈ 300 µM) |
| CCn1cc(C(=O)O)c(=O)c2cc(F)c(N)cc21 [7-AMINO-FLUOROQUINONE] | 3.13 µg/mL (≈ 12.5 µM) | > 100 µg/mL | > 100 µg/mL |
| CCn1cc(C(=O)O)c(=O)c2cc(Cl)c(N3CCNCC3)cc21.Cl | 0.2 µg/mL | 3.13 µg/mL | 1.56 µg/mL |
| CCCn1cc(C(=O)O)c(=O)c2cc(F)c(N3CCNCC3)cc21.Cl | 0.2 µg/mL | 3.13 µg/mL | 1.56 µg/mL |
| CCn1cc(C(=O)O)c(=O)c2cc(F)c(N3CCN(C(C)=O)CC3)cc21 [4-N-ACETYL-1-PIPERAZINYL-NORFLOXACIN] | 1.56 µg/mL (≈ 4.32 µM) | 25 µg/mL (≈ 69.2 µM) | 0.78 µg/mL (≈ 2.16 µM) |
| CCn1cc(C(=O)O)c(=O)c2cc(F)c(N3CCC(C(N)=O)CC3)cc21 | 1.56 µg/mL (≈ 4.32 µM) | 100 µg/mL (≈ 277 µM) | 1.56 µg/mL (≈ 4.32 µM) |
| CCn1cc(C(=O)O)c(=O)c2cc(Br)c(N3CCN(C)CC3)cc21 | 0.39 µg/mL (≈ 0.989 µM) | 100 µg/mL (≈ 254 µM) | 1.56 µg/mL (≈ 3.96 µM) |
| CCn1cc(C(=O)O)c(=O)c2cc(Br)c(N3CCNCC3)cc21.Cl | 0.39 µg/mL | 12.5 µg/mL | 3.13 µg/mL |
| CCn1cc(C(=O)O)c(=O)c2cnc(N3CCNCC3)nc21 [PIPEMIDIC ACID] | 1.56 µg/mL (≈ 5.14 µM) | 12.5 µg/mL (≈ 41.2 µM) | 25 µg/mL (≈ 82.4 µM) |
| CCn1cc(C(=O)O)c(=O)c2cc(F)c(N3CCCCC3)cc21 | 1.56 µg/mL (≈ 4.9 µM) | 50 µg/mL (≈ 157 µM) | 0.78 µg/mL (≈ 2.45 µM) |
| C=Cn1cc(C(=O)O)c(=O)c2cc(F)c(N3CCNCC3)cc21 | 0.1 µg/mL (≈ 0.315 µM) | 0.39 µg/mL (≈ 1.23 µM) | 3.13 µg/mL (≈ 9.86 µM) |
| CCn1cc(C(=O)O)c(=O)c2cc(F)c(N3CCN(C(=O)c4ccccc4)CC3)cc21 | 3.13 µg/mL (≈ 7.39 µM) | 25 µg/mL (≈ 59 µM) | 1.56 µg/mL (≈ 3.68 µM) |
| CCn1cc(C(=O)O)c(=O)c2cc(SC)c(N3CCNCC3)cc21 | 0.78 µg/mL (≈ 2.24 µM) | 12.5 µg/mL (≈ 36 µM) | 25 µg/mL (≈ 72 µM) |
| CCn1cc(C(=O)O)c(=O)c2cc(F)c(NCCN)cc21 | 6.25 µg/mL (≈ 21.3 µM) | 50 µg/mL (≈ 170 µM) | > 100 µg/mL |
| Cl.O=C(O)c1cn(CCF)c2cc(N3CCNCC3)c(F)cc2c1=O | 0.1 µg/mL | 0.78 µg/mL | 1.56 µg/mL |
| CCn1cc(C(=O)O)c(=O)c2cc(C)c(N3CCNCC3)cc21.Cl | 0.39 µg/mL | 6.25 µg/mL | 3.13 µg/mL |
| CCn1cc(C(=O)O)c(=O)c2cc(F)c(NCCNC(C)=O)cc21 [7-ACETYLAMINOETHYL-AMINO-FLUOROQUINONE] | 25 µg/mL (≈ 74.6 µM) | > 100 µg/mL | > 100 µg/mL |
| CCn1cc(C(=O)O)c(=O)c2cc(F)c(N3CCN(C)CC3)cc21 [PEFLOXACIN] | 0.1 µg/mL (≈ 0.3 µM) | – | 0.39 µg/mL (≈ 1.17 µM) |
| CCn1cc(C(=O)O)c(=O)c2cc(F)c(N3CCN(Cc4ccc(N)cc4)CC3)cc21 | – | 12.5 µg/mL (≈ 29.4 µM) | – |
| CCn1cc(C(=O)O)c(=O)c2cc(C#N)c(N3CCNCC3)cc21 | 0.39 µg/mL (≈ 1.2 µM) | 6.25 µg/mL (≈ 19.2 µM) | 12.5 µg/mL (≈ 38.3 µM) |
| C=CCn1cc(C(=O)O)c(=O)c2cc(F)c(N3CCNCC3)cc21.Cl | 0.2 µg/mL | 1.56 µg/mL | 3.13 µg/mL |
